Results: ChEMBL document CHEMBL1131013, “Synthesis and evaluation of analogues of the partial agonist 6-(propyloxy)-4-(methoxymethyl)-beta-carboline-3-carboxylic acid ethyl ester (6-PBC) and the full agonist 6-(benzyloxy)-4-(methoxymethyl)-beta-carboline-3-carboxylic acid ethyl ester (Zk 93423) at wild type and recombinant GABAA receptors” (J Med Chem, 1998)
pIC50, pKi: −log10 of the molar value.

Experiments:
[1] = target: GABA-A receptor; anion channel; test: Displacement of [3H]flunitrazepam from GABA-A Benzodiazepine receptor of rat brain cortical membranes; assay type: cell membranes, Membrane
Method in brief: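 Rat cerebral cortex homogenized in 50 mM Tris-citrate, pH 7.4, and washed by centrifugation (20000g). […] Nonspecific binding with 10 μM Ro15-1788. Ended by vacuum filtration. IC50 estimated from at least six inhibitor concentrations; mean ± SEM of at least three determinations.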

[2] = target: T1, GABA-A receptor; alpha-3/beta-3/gamma-2 (Homo sapiens, UniProt P18507+P28472+P34903); test: Binding affinity measured using LtK- cell membranes expressing GABA alpha-3-beta-3-gamma-2 receptor
T1 sequence (P18507 whole entry): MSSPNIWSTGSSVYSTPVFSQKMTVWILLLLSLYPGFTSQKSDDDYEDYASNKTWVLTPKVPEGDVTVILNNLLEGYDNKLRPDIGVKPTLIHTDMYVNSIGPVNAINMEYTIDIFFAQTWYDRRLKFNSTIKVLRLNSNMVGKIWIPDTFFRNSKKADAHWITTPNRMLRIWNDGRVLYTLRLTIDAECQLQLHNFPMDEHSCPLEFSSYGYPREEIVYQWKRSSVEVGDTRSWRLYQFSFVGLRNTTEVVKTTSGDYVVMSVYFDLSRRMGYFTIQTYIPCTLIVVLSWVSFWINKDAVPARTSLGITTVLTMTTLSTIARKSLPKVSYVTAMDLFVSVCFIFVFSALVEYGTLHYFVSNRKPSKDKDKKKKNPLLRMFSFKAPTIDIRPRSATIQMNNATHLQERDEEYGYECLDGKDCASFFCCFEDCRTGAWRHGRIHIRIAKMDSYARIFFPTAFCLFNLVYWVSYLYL
T1 sequence (P28472 whole entry): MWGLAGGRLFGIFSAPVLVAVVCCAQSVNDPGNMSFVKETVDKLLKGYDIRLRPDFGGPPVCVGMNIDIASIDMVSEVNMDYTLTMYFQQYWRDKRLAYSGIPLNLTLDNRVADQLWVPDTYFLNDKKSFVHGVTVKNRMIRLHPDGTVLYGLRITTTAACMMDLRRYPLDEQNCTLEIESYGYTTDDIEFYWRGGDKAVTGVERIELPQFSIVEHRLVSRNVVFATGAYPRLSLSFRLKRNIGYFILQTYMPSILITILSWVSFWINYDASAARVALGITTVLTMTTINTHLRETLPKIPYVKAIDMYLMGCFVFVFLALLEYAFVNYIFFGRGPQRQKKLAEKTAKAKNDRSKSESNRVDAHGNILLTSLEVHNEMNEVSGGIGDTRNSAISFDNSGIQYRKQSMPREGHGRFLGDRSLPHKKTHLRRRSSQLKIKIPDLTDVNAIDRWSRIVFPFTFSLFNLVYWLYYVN
T1 sequence (P34903 whole entry): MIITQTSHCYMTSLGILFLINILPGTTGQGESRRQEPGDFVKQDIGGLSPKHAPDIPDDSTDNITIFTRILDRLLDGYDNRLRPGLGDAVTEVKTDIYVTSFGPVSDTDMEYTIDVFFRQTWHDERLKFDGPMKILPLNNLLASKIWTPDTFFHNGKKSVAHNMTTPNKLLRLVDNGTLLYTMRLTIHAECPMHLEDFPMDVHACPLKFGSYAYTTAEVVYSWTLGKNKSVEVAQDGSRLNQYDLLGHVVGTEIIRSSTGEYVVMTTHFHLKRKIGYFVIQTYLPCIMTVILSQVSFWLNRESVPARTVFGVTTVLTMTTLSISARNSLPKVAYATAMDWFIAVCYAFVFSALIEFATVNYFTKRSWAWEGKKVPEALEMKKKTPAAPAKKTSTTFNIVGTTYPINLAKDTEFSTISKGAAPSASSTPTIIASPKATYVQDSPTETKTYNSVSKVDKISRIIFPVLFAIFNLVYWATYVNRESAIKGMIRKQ

[3] = target: GABA-A receptor; alpha-6/beta-3/gamma-2 (Homo sapiens, UniProt P18507+P28472+Q16445); test: Binding affinity measured using LtK- cell membranes expressing Gamma-aminobutyric acid A receptor alpha-6-beta-3-gamma-2
Chain of GABA-A receptor; alpha-6/beta-3/gamma-2 (Q16445 whole entry, one chain of several): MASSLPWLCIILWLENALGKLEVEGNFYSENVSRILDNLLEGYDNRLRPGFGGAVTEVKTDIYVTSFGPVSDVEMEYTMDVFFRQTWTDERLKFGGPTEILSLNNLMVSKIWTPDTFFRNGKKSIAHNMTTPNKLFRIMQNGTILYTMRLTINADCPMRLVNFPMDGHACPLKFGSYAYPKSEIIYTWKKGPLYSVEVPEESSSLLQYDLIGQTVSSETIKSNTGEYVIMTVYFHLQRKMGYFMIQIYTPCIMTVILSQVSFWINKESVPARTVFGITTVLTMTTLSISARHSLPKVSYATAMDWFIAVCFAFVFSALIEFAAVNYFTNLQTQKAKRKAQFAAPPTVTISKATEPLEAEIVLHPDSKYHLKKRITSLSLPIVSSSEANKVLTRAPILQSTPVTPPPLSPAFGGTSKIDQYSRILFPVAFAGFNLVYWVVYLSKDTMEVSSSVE
Method in brief: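 Ltk- cells expressing human α6β3γ2, scraped into PBS and resuspended in 10 mM KH2PO4/100 mM KCl pH 7.4. 1 h at 4 °C to equilibrium, filtration, scintillation counting.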

[4] = target: T2, GABA-A receptor; alpha-1/beta-3/gamma-2 (Homo sapiens, UniProt P14867+P18507+P28472); test: Binding affinity measured using LtK- cell membranes expressing GABA alpha-1-beta-3-gamma-2 receptor
T2 sequence (P14867 whole entry): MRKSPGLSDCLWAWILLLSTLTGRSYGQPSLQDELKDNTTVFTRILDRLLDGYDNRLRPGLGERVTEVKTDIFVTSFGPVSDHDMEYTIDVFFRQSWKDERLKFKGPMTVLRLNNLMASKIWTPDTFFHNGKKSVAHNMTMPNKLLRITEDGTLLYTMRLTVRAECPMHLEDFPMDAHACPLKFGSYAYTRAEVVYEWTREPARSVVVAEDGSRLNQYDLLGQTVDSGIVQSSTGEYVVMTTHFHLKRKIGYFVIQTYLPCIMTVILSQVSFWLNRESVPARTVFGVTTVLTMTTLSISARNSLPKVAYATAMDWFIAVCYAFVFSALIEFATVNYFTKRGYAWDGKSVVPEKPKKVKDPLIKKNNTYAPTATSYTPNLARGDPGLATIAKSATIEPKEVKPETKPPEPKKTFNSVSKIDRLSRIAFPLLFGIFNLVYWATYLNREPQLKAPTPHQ
T2 sequence (P18507 whole entry): T1 sequence (P18507 whole entry)
T2 sequence (P28472 whole entry): T1 sequence (P28472 whole entry)

[5] = target: T3, GABA-A receptor; alpha-5/beta-3/gamma-2 (Homo sapiens, UniProt P18507+P28472+P31644); test: Binding affinity measured using LtK- cell membranes expressing Gamma-aminobutyric acid A receptor alpha-5-beta-3-gamma-2
T3 sequence (P18507 whole entry): T1 sequence (P18507 whole entry)
T3 sequence (P28472 whole entry): T1 sequence (P28472 whole entry)
T3 sequence (P31644 whole entry): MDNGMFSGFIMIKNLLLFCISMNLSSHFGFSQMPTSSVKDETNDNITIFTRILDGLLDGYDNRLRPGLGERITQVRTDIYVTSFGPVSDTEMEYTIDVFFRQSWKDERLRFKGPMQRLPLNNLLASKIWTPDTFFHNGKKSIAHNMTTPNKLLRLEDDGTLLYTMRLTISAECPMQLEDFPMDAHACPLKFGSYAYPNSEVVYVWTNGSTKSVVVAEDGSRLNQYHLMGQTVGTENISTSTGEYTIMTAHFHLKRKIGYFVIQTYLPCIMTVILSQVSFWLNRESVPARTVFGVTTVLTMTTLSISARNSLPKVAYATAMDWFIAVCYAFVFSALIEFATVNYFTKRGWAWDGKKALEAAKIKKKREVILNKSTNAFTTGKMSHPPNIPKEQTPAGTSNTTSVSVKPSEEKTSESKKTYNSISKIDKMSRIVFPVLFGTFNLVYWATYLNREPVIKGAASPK

[6] = target: T4, GABA-A receptor; alpha-2/beta-3/gamma-2 (Homo sapiens, UniProt P18507+P28472+P47869); test: Binding affinity measured using LtK- cell membranes expressing GABA alpha-2-beta-3-gamma-2 receptor
T4 sequence (P18507 whole entry): T1 sequence (P18507 whole entry)
T4 sequence (P28472 whole entry): T1 sequence (P28472 whole entry)
T4 sequence (P47869 whole entry): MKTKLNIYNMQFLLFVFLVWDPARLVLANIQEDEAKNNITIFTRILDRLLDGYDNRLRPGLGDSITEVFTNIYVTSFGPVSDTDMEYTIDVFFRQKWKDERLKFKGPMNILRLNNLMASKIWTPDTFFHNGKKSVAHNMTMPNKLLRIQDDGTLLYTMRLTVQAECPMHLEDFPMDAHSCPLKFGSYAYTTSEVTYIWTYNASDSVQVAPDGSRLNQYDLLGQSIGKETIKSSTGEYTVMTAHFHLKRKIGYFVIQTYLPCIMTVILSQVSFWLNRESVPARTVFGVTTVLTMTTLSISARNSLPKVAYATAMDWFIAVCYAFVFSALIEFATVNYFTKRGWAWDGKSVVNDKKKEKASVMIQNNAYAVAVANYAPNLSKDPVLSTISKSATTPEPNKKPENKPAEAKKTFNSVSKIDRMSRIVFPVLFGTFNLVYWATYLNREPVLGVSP

Compound | pIC50 [1] | pKi [2] | pKi [3] | pKi [4] | pKi [5] | pKi [6]
CCOC(=O)c1ncc2c(c1CC)c1cc(OCc3ccccc3)ccc1n2C | < 5.30 | – | – | – | – | –
CCOC(=O)c1cc2c3cc(OCc4ccccc4)ccc3n(C)c2cn1 | < 5.30 | – | – | – | – | –
CCc1c(C(=O)OC)ncc2[nH]c3cc(OC)c(OC)cc3c12 | – | 8.40 | 6.87 | 8.24 | 9.00 | 8.08
CC(C)COc1cc2c(cn1)[nH]c1ccccc12 | – | 6.86 | < 5.00 | 7.60 | 6.00 | 6.91
CCOC(=O)c1ncc2[nH]c3ccc(OCc4ccccc4)cc3c2c1COC | – | 8.22 | < 6.00 | 8.39 | 8.35 | 8.38
CCOC(=O)c1[nH]cc2nc3ccc(OCc4ccccc4)cc3c-2c1CC | – | 7.23 | < 5.00 | 7.68 | 7.17 | 7.11
CC(C)(C)OC(=O)c1cc2c3ccccc3nc-2c[nH]1 | – | 7.72 | < 5.30 | 9.14 | 6.95 | 7.82
CCc1c(OC)[nH]cc2nc3cc(OC)c(OC)cc3c1-2 | – | < 6.52 | < 6.52 | < 6.52 | < 6.52 | < 6.52
CCOC(=O)c1ncc2c(c1CC)c1ccccc1n2C | – | < 6.00 | < 5.00 | < 6.00 | < 6.00 | < 6.00
CCCOc1ccc2c(c1)c1c(COC)c(C(=O)OCC)ncc1n2C | 6.54 | – | – | – | – | –
CCCOc1[nH]cc2nc3ccc(OCc4ccccc4)cc3c-2c1COC | 7.20 | – | – | – | – | –
CCOC(=O)c1cc2c(cn1)[nH]c1ccccc12 | – | – | – | 8.92 | – | –
CC(C)Oc1cc2c(cn1)[nH]c1ccccc12 | – | < 5.52 | < 5.00 | 6.55 | < 5.00 | < 5.52
CCCCOc1cc2c(cn1)[nH]c1ccccc12 | – | 6.61 | < 6.00 | 7.43 | 6.00 | 6.71
CCCOc1ccc2[nH]c3cnc(C(=O)OCC)c(COC)c3c2c1 | 8.09 | 8.66 | 5.87 | 9.31 | 8.62 | 8.92
CCCOc1cc2c(cn1)[nH]c1ccccc12 | – | 7.16 | < 6.00 | 8.28 | 6.23 | 7.28
CCOC(=O)c1ncc2[nH]c3ccccc3c2c1COC | – | 8.32 | 5.94 | 9.22 | 7.98 | 8.55

Compound | pIC50 [1] | pKi [2] | pKi [3] | pKi [4] | pKi [5] | pKi [6]
CCCOc1ccc2[nH]c3cnc(C(=O)OC(C)C)c(COC)c3c2c1 | 7.51 | – | – | – | – | –
CCCOc1ccc2[nH]c3cnc(OCCC)c(COC)c3c2c1 | 7.36 | 6.57 | < 5.00 | 7.61 | 6.48 | 6.67
COCc1c(/N=C(/S)OC)[nH]cc2nc3ccc(OCc4ccccc4)cc3c1-2 | 6.75 | – | – | – | – | –
CCCOc1ccc2[nH]c3cnc(N=C=S)c(COC)c3c2c1 | 7.61 | – | – | – | – | –
CCOc1[nH]cc2nc3cc(OC)c(OC)cc3c-2c1CC | – | < 6.52 | < 6.52 | < 6.52 | < 6.52 | < 6.52
CCCCCCCCOc1ccc2c(c1)c1c(CC)c(C(=O)OCC)ncc1n2C | < 6.00 | – | – | – | – | –
COCc1c(N)[nH]cc2nc3ccc(OCc4ccccc4)cc3c1-2 | 6.57 | – | – | – | – | –
CCOC(=O)c1[nH]cc2nc3cc(OC)c(OC)cc3c-2c1CC | – | 8.40 | 7.13 | 8.21 | 8.48 | 7.73
CCC(C)Oc1cc2c3ccccc3nc-2c[nH]1 (stereo unspecified) | – | 6.06 | < 5.00 | 6.61 | < 5.00 | 6.09
c1ccc(COc2cc3c4ccccc4nc-3c[nH]2)cc1 | – | < 5.52 | < 5.00 | 6.08 | < 5.00 | < 5.52
CCOC(=O)c1[nH]cc2nc3ccc(OCc4cccc5ccccc45)cc3c-2c1COC | 7.26 | 6.53 | < 6.00 | 7.81 | 6.49 | –
CCOC(=O)c1ncc2c(c1CC)c1cc(OCc3cccc4ccccc34)ccc1n2C | < 6.00 | – | – | – | – | –
CC(C)CCOc1cc2c3ccccc3nc-2c[nH]1 | – | < 5.52 | < 5.00 | 6.46 | < 5.52 | < 5.52
CCOC(=O)c1ncc2c(c1COC)c1cc(OCc3cccc4ccccc34)ccc1n2C | 6.14 | – | – | – | – | –
COCc1c(C(=O)OC(C)C)ncc2[nH]c3ccc(OCc4ccccc4)cc3c12 [ABECARNIL] | – | 8.12 | < 5.00 | 7.91 | 8.22 | 7.82
Cc1nnc2ccc(-c3cccc(C(F)(F)F)c3)nn12 [CI-218872] | – | 5.94 | < 5.00 | 7.24 | 6.25 | 5.71
Cc1ccc(-c2nc3ccc(C)cn3c2CC(=O)N(C)C)cc1 [ZOLPIDEM] | – | – | < 5.00 | – | < 5.00 | –
